# Shown are actives, neighbours in structure and some others; about 11% of the full set was active somewhere.
# M1 antagonist – M1 muscarinic receptor (rat) antagonism | B-score at 10 µM | AID 628 | actives 3.4% (n = 64,000) | CHO-M1 cells, Fluo-4 calcium, ACh EC80 antagonist mode; hits give low values;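 active = calcium fluorescence response, raw or row-and-column corrected B-score, differing from the plate sample mean either way at a set confidence level, mostly lower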
# Target sequence (P08482 whole entry, looked up): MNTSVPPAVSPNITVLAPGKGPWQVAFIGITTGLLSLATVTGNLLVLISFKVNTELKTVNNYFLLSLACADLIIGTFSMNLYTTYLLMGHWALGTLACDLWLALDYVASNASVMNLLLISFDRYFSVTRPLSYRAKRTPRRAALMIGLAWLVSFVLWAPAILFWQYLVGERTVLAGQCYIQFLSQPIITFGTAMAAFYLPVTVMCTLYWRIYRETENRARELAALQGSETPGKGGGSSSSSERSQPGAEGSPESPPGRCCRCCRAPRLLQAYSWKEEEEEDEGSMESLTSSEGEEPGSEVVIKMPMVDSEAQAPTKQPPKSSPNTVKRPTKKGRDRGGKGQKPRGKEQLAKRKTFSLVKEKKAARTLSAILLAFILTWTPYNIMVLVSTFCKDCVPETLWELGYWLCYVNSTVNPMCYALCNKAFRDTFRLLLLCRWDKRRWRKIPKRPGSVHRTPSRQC
# mHtt clearance – mutant huntingtin protein clearance | actives 0.42% (n = 47,000) | inhibition, % at 1.5 µM | HeLa Exon1htt(103Q)mCFP, aggregate imaging; zero = plate's median compound well;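 active = inhibition of aggregate fluorescence above about 70%, also judged a hit by eye on the cell image, limit read from the data, passing the limit was not always enough; inconclusive = no rule stated for this call; inactive = not judged a hit on image review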;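 note: cells exposed to compound for three days before fixation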
# RORa activator – RORA (human) activation; CHO-K1 Gal4-RORA LBD luciferase reporter, luminescence; percent increase over mock-subtracted basal signal; activation, % at 10 µM; actives 1.5% (n = 65,000); AID 560;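 active = activation above the mean of all tested compounds plus 3 SD, cut at about 49% in these data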;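 note: 0% = DMSO-treated RORA cells and 100% = added signal equal to DMSO minus mock-transfected cells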
# SF1 activator – activates the human nuclear receptor SF-1. Q13285. CHO-K1 Gal4-SF-1 LBD luciferase reporter; % increase over DMSO SF-1-specific signal. activation, % at 10 µM. actives 1.9% (n = 65,000);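 active = activation above the mean activation of all tested compounds plus 3 SD, cut at about 50% in these data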
#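 Material: CHO-K1 cells with Gal4–hSF-1 LBD chimera plus Gal4-driven luciferase / Input: 4,000 CHO-K1 cells per well / Incubation: compound exposure 20 h at 37 °C / Signal: luminescence read 15 min after SteadyLite luciferase reagent, after room-temperature equilibration / Read-out: percent activation versus DMSO / Benchmarks: DMSO negative control and −SF1 background wells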
# M1 ag – agonists of M1 muscarinic receptor; CHO-M1 cells, Fluo-4 calcium fluorescence, agonist mode; hits give high values; B-score at 10 µM; actives 3% (n = 64,000); AID 626;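 active = fluorescence rise, raw or as B-score row- and column-corrected plate score, outside the 99.7% band of its plate's samples, either direction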
# D1 allo mod – allosterically modulates the human D1 dopamine receptor; P21728; AID 641; HEK293 D1, CRE-luciferase, dopamine EC30 potentiation; actives deviate in either direction; actives 5.9% (n = 58,000); B-score at 10 µM;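 active = luminescence count or its row- and column-corrected plate score outside the 99.7% band of the plate's sample wells, on either side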
# M1 ag confirm – confirmation of rat M1 muscarinic receptor agonists. CHO-M1 cells, Fluo-4 calcium fluorescence, agonist mode; actives lie on both sides. AID 1488. fluorescence change (max-min) at 10 µM. shares compounds with M1 ag. actives 19% (n = 1,700);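 active = fluorescence change differs from the solvent-only DMSO control mean at a set confidence level in both duplicate runs; inconclusive = differs from solvent-only control mean in just one of two runs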;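 note: an EC20 dose of acetylcholine follows compound addition during the same imaging run; raw fluorescence intensity difference in instrument units with no normalization to controls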
# M4 agonist ctr – counter-screen for M1 agonists: activity at rat M4 receptor; actives 9% (n = 1,700); fluorescence change (max-min) at 10 µM; shares compounds with M1 ag; CHO M4/Gqi5 cells, Fluo-4 calcium fluorescence, agonist mode; actives lie on both sides;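 active = fluorescence change differing from the plate's solvent-only control wells at 99.7% confidence in both duplicates, whether higher or lower; inconclusive = differs from solvent controls in only one of two duplicates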
# An asterisk follows results filed as active; u = inconclusive; x = not tested or not shown.
SMILES,M1 antagonist,mHtt clearance,RORa activator,SF1 activator,M1 ag,D1 allo mod,M1 ag confirm,M4 agonist ctr
c1coc(CN(Cc2ccco2)c2ncnc3c2oc2ccccc23)c1,x,-44,x,x,x,x,x,x
CC12CCC(C(=O)NCc3ccc4c(c3)OCO4)(C(=O)C1=O)C2(C)C (stereo unspecified),x,17,x,x,x,x,x,x
COc1ccc(C2(CNC(=O)CCC(=O)O)CCCC2)cc1OC,x,12,x,x,x,x,x,x
CC(C)c1cc(=O)oc2c3c4c(cc12)CCCN4CCC3,-0.15,x,-1,-1,106*,0.66,612*,614*
NS(=O)(=O)c1ccc(CCNc2ncnc3sccc23)cc1,0.47,39,-44,-13,3.1*,-1.9,0.13,-15
c1csc(C2=Nn3c(nnc3-c3ccncc3)SC2)c1,x,62,x,x,x,x,x,x
O=C(NC1CCCCCC1)C1CCN(S(=O)(=O)c2ccccc2)CC1,0.73,-7,13,-11,6.5*,-0.11,u,u
CCn1ccnc1C(O)c1ccccc1OC (stereo unspecified),x,-28,x,x,x,x,x,x
CCCCCCc1cc2cc(-c3nnc(-c4ccccc4O)o3)c(=O)oc2cc1O,3.3*,x,-12,-14,317*,x,781*,843*
CCOC(=O)c1cc(-c2ccc(/C=N\n3cnnc3)o2)ccc1Cl,-0.34,-155,29,12,4.9*,0.31,-27*,-42
CCOC(=O)C1CCCN(S(=O)(=O)c2cccc3cccnc23)C1 (stereo unspecified),-1.9,-4,6,2,0.67,0.035,x,x
CCOc1ccc(N2C(=O)CC(SC(=NC)Nc3ccc(F)cc3)C2=O)cc1 (stereo unspecified),x,-22,x,x,x,x,x,x
COc1ccccc1NC(=O)Cc1nn(C)c(=O)c2ccccc12,-0.85,38,-47,-43,2.7*,-0.56,0.79,u
N#CC(C(=O)NCCc1ccccc1)c1nc2ccccc2nc1N1CCCCC1 (stereo unspecified),-0.23,x,-36,-10,17*,-0.75,63*,121
O=C(O)c1ccccc1C1=Nc2ccc(O)cc2Oc2cc(O)ccc21,0.38,19,0,-12,32*,-0.75,418*,403*
CCCCNC(=S)NNC(=O)c1ccco1,x,-102,x,x,x,x,x,x
CCOc1cc(C2C(C#N)=C(N)OC(C)=C2C(C)=O)cc(Br)c1O (stereo unspecified),-0.027,x,-13,-12,23*,0.32,180*,170*
O=C(NCC(=O)N(Cc1ccccc1)C(C(=O)NC1CCCC1)c1ccco1)c1ccco1 (stereo unspecified),-1.5,9,19,17,9.4*,-0.84,-12,-57
CCC(=O)Nc1nc(N)n(-c2ccccc2)n1,x,43,x,x,x,x,x,x
CCOC(=O)N1CCN(C(=O)c2nn(-c3cc(OC)cc(OC)c3)c(=O)c3ccccc23)CC1,0.38,x,2,32,6.4*,-1.7,-2.2,u
CC(=O)Nc1ccc(S(=O)(=O)NCc2csc(C)n2)cc1,0.45,x,-5,-8,-0.61,-0.026,x,x
CC1CCCC(C)N1C(=O)CSc1nnnn1-c1cccc2c1CCCC2 (stereo unspecified),x,6,x,x,x,x,x,x
O=C(CCn1c(=O)oc2ccccc21)NCCN1CCc2ccccc2C1,0.41,-35,-24,-5,3.3*,-0.12,-7.5,-30
CCn1c(SCC(=O)Nc2cccc(NC(=O)c3ccco3)c2)nnc1-c1cccs1,-0.74,x,-8,-2,4.2*,1.2,-10,-34
COc1cc(NC(=O)c2nnn(Cc3ccc(SC)cc3)c2N)cc(OC)c1,0.023,67,22,-4,0.0018,1.5,x,x
Cc1ccccc1Cn1ccc(NC(=O)c2nc3ncccn3n2)n1,-0.3,12,-3,-8,0.71,x,x,x

# Source: PubChem (several laboratories)
